# Bioassay records deposited in PubChem by The Scripps Research Institute Molecular Screening Center.
# In the library only some 4.6% were active in any assay of this set; here they are far more common.
# OX1R antag-1 = OX1R (HCRTR1) antagonists, primary screen, fluorescence, CHO/OX1R cells, Fluo-8 calcium, orexin A; Orexin/Hypocretin receptor type 1 (Homo sapiens), O43613; Fluo-8 calcium fluorescence; inhibition, % at 5 µM; actives 0.43% (n = 330,000);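 active means inhibition above its plate's threshold, mean inhibition of all tested compounds on the plate plus 3 SD, cut at about 37% in these data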;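 further: 0% = orexin A challenge wells and 100% = SB-334867-A antagonist wells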
# Target sequence (O43613 whole entry, looked up): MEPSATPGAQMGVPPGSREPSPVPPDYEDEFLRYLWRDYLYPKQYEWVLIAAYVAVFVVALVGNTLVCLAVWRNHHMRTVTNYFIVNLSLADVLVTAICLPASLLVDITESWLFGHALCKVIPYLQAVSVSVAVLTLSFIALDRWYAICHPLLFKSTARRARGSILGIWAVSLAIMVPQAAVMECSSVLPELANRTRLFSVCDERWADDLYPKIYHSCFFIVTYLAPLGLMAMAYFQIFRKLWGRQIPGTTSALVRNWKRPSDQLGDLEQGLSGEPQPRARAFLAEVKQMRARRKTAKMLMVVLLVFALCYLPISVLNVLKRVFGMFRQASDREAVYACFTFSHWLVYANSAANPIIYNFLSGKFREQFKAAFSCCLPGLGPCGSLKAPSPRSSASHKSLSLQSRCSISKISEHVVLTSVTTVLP
# OX1R antag-2 = antagonists of human orexin 1 receptor (OX1R) | AID 485270, 2010 | OX1R-expressing cells, FRET antagonist read-out | actives 1.8% (n = 330,000) | Orexin/Hypocretin receptor type 1 (Homo sapiens), O43613 | inhibition, % at 6.6 µM; in the data active means inhibition mostly above about 38%, no sharp cut-off; inactive means mostly below about 40%;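 further: 0% = agonist challenge alone and 100% = reference antagonist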
# TAAR1 antagonist = human TAAR1 antagonists, primary screen, Fluo-8 calcium fluorescence, CHO RD-HGA16 cells. antagonist. inhibition, % at 3 µM. actives 1.5% (n = 360,000). AID 624466, 2012;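 active means inhibition above a per-plate cutoff, the mean inhibition of test compounds on that plate plus 3 SD, cut at about 49% in these data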;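 further: 0% = DMSO plus EC80 beta-PEA response and 100% = DMSO alone without agonist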
#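 System: CHO RD-HGA16 cells bearing hTAAR1. Reagent: EC80 β-phenethylamine stimulus. Schedule: seeding 17-24 h prior, 75-min 37 °C, 30-min RT dye loading. Signal: Fluo-8 intracellular calcium dye fluorescence, real-time kinetic reads. Read-out: % inhibition from peak post-agonist over basal fluorescence ratio. Benchmarks: vehicle wells and EC80 agonist wells. Replicates: n of 1.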
# TAAR1 ag = human TAAR1 agonists, primary screen, Fluo-8 calcium fluorescence, CHO RD-HGA16 cells; activation, % at 3 µM; Trace amine-associated receptor 1 (Homo sapiens), Q96RJ0; vehicle wells 0%, saturating PEA agonist 100%; actives 0.99% (n = 360,000); AID 624467, 2012;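 active means activation above the mean activation of all test compounds in the run plus 3 SD, cut at about 38% in these data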
#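 System: CHO-derived RD-HGA16 cells with stable Gα16 and human TAAR1. Times: 17-24 h plating, Fluo-8 75 min 37 °C, 30 min RT. Measured by: calcium-sensitive Fluo-8 signal, excitation 470-495, emission 515-575 nm. Read-out basis: % activation relative to PEA EC100 response. Control set: DMSO and PEA EC100. Repeats: no replicates (n 1).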
# GPR7 antag = GPR7 receptor antagonists, primary screen, cell-based, fluorescence, single concentration; Neuropeptides B/W receptor type 1 (Homo sapiens), P48145; GPR7-expressing cells, fluorescence antagonist assay; inhibition, % at 4.4 µM; actives 1.1% (n = 290,000); in the data active means inhibition above about 16%, passing the limit was not always enough;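 further: cells stimulated with the agonist NPW; 0% = agonist with vehicle and 100% = vehicle without agonist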
# Target sequence (P48145 whole entry, looked up): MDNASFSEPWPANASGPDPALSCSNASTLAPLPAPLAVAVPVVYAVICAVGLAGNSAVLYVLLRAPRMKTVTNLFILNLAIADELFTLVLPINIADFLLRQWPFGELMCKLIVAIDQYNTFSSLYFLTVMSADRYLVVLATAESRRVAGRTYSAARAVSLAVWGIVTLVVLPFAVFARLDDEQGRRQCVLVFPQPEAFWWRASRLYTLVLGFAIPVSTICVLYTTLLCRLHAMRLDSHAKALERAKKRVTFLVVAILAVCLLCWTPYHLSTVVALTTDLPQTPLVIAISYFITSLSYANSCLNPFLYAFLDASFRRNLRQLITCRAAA
# CHO parental Ca = ATP-evoked calcium signal inhibitors, parental CHO, primary screen, counter-screen for OX1R antagonist project, cell-based, fluorescence, Fluo-8 calcium dye | parental CHO-K1, ATP-induced calcium, Fluo-8 fluorescence | actives 0.63% (n = 330,000) | inhibition, % at 5.6 µM;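 active means inhibition above that plate's mean sample inhibition plus 3 SD, cut at about 26% in these data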;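 further: 0% = ATP-challenged DMSO wells and 100% = DMSO wells without ATP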
#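 Assay system: parental CHO cells; Read-out basis: percent inhibition of ATP-evoked calcium rise, normalized to controls; Benchmarks: ATP and no-ATP DMSO wells; Compound dosing: single nominal dose of 5.6 µM per compound; Signal: Fluo-8 calcium dye fluorescence; Also added: ATP as calcium-mobilizing challenge; Repeats: singlicate.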
# OX1R HTRF conf = OX1R (HCRTR1) antagonists, confirmation, cell-based, HTRF. shares compounds with OX1R antag-2. OX1R-expressing cells, HTRF antagonist assay. inhibition, % at 6.6 µM. actives 49% (n = 1,800); in the data active means inhibition above about 55%;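 further: CHO cells expressing OX1R stimulated with orexin A at about EC80; 0% = agonist challenge alone and 100% = reference antagonist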
# CHO-K1 HTRF cnt = signal inhibition in parental CHO-K1 cells, counter-screen for OX1R antagonist project, cell-based, HTRF. HTRF counterscreen. shares compounds with OX1R antag-2. actives 48% (n = 1,800). inhibition, % at 6.6 µM; in the data active means inhibition above about 17%;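 further: 0% = agonist challenge with vehicle and 100% = vehicle alone without agonist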
# nonsel antag count = nonselective antagonists in TAAR1 counter-screen cells, counter-screen for hTAAR1 antagonist project, cell-based, fluorescence, calcium; shares compounds with TAAR1 antagonist; counterscreen cell line, antagonist mode; inhibition, % at 3 µM; actives 77% (n = 2,400); in the data active means inhibition above about 22%;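 further: CHO-Ga16 host cells stimulated with ATP at an EC80 level; 0% = agonist EC80 plus vehicle and 100% = vehicle without agonist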
# TAAR1 ant conf = human TAAR1 antagonists, retest of hits, confirmation, cell-based, fluorescence; shares compounds with TAAR1 antagonist; actives 40% (n = 2,400); inhibition, % at 3 µM; TAAR1-expressing cells, fluorescence antagonist read-out; in the data active means inhibition above about 49%;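 further: CHO-Ga16 host cells challenged with agonist PEA near its EC80; 0% = agonist at EC80 plus vehicle and 100% = vehicle with no agonist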
# Ga16 ag counter = calcium activation in Ga16-expressing cells, counter-screen for TAAR1 antagonist project, cell-based, fluorescence; actives 18% (n = 2,400); agonist counterscreen; shares compounds with TAAR1 antagonist; activation, % at 3 µM; in the data active means activation above about 12%;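 further: 0% = vehicle wells and 100% = saturating stimulus response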
# TAAR1 ag counter = TAAR1 activation by candidate antagonists – cell-based, fluorescence, counter-screen for TAAR1 antagonist project; hTAAR1 cell line, agonist mode; actives 2% (n = 2,400); activation, % at 3 µM; shares compounds with TAAR1 antagonist; in the data active means activation above about 37%;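 further: CHO cells stably expressing TAAR1 with calcium dye readout; 0% = DMSO vehicle and 100% = full agonist response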
# * hit, by the source's call; / = no result given.
SMILES,OX1R antag-1,OX1R antag-2,TAAR1 antagonist,TAAR1 ag,GPR7 antag,CHO parental Ca,OX1R HTRF conf,CHO-K1 HTRF cnt,others
CCCCN(C)Cc1c(O)ccc2c(-c3ccccc3)cc(=O)oc12,-38,85*,-6,4,-12,-25,37,15,
CC1(C(=O)Nc2ccc3c(c2)OCCO3)CN(S(C)(=O)=O)CC(=O)N1CCCN1CCOCC1 (centres undefined),/,/,-8,1,/,/,/,/,
CN(C)C(=O)c1ccc2c(c1[N+](=O)[O-])C(=O)c1ccccc1C2=O,-9,93*,-1,3,-7,-6,58*,55*,
CCC(=O)N1CCc2cc(-c3csc(NC(=O)c4ccco4)n3)ccc21,22,94*,26,3,-2,-9,66*,9,
CCc1ccc(CNC(=O)CCc2nnc(Cc3cccc(C(F)(F)F)c3)o2)nc1,-15,7,2,0,-13,-8,/,/,
CCC(=O)N1CCN(c2ccc(NC(=O)c3cc4ccccc4o3)cc2Cl)CC1,11,81*,73*,25,-15,18,34,7,nonsel antag count=49*;TAAR1 ant conf=66*;Ga16 ag counter=13*;TAAR1 ag counter=12
O=C(CSc1nc2ccccc2c2nc3ccccc3n12)NCc1ccco1,-4,81*,-3,10,-9,-17,62*,5,
O=c1/c(=C\c2cccn2-c2ccccc2)sc2nc3ccccc3n12,/,/,7,1,-5,/,/,/,
O=C(O)COc1ccc(NC(=O)c2ccc3c(c2)C(=O)N(CC2CCCO2)C3=O)cc1 (centres undefined),/,/,-9,1,/,/,/,/,
CCOC(=O)C1=C(C(=O)OCC)C2N(Cc3ccc(C#N)cc3)c3ccccc3[C@@]23C[C@@H](C(=O)OC)N(S(=O)(=O)c2ccc(OC)cc2)C3=N1 (some centres undefined),/,/,-20,1,/,/,/,/,
COc1cc(CNCCN2CCOCC2)ccc1OCc1ccc(Cl)cc1,-15,23,-7,4,9,-18,/,/,
CC(=O)c1sc(NC(=O)C2(F)C(F)(F)C(F)(F)C(F)(F)C(F)(F)C2(F)F)nc1C,35,80*,-5,9,11,16,71*,26*,
CCc1ccc(C(C)NC(=O)c2ncn[nH]2)cc1 (centres undefined),2,11,0,2,-1,3,/,/,
CCN(CC)c1ncnc2c1ncn2[C@H]1CN(Cc2ccc3c(c2)OCO3)C[C@@H](CO)O1,/,/,-9,0,/,/,/,/,
CC(=O)Nc1ccc(S(=O)(=O)/N=C2\C(=O)c3ccccc3C([O-])=C2n2cc[n+](-c3ccccn3)c2)cc1,-10,144*,-10,-1,-11,-4,35,38*,
CSc1nnc(-c2ccc(F)cc2)o1,-3,14,-2,12,-6,-5,/,/,
CCC(=O)Nc1ccc(C(=O)NNC(=O)c2cc([N+](=O)[O-])cc([N+](=O)[O-])c2)cc1,-6,181*,6,13,2,5,19,11,
CSc1nnc2c(n1)[nH]c1c(C)cccc12,-8,32,8,1,0,-4,/,/,
O=c1c2ccccc2nc2n1CC/C2=C\N1CCN(c2ccc([N+](=O)[O-])cc2)CC1,-12,94*,0,1,/,-6,32,23*,
CCOC(=O)c1c(C)[nH]c(C(=O)OCC(=O)Nc2sccc2C(N)=O)c1C,17,99*,72*,19,/,22,64*,12,nonsel antag count=39*;TAAR1 ant conf=53*;Ga16 ag counter=17*;TAAR1 ag counter=17
CC(=O)c1ccc(NC(=O)Nc2ccc3c(c2)N(C)C(=O)CS3)cc1,-15,79*,76*,44*,-6,-1,19,11,
COc1ccccc1NS(=O)(=O)c1cc(NC(=O)Cc2n[nH]c(=O)c3ccccc23)ccc1Cl,16,10,29,4,/,-5,/,/,
CCOc1ccc(/C=C2\SC(=S)N(NS(=O)(=O)c3ccccc3)C2=O)cc1OC,-6,78*,75*,5,-2,2,43,24*,nonsel antag count=23*;TAAR1 ant conf=53*;Ga16 ag counter=4;TAAR1 ag counter=2
O=C(NCCCN1CCCC1=O)c1ccc([N+](=O)[O-])s1,-7,119*,-33,2,/,-15,57*,71*,
CCOC(=O)C1(Cc2ccccc2C)CCCN(C(=O)c2ccc(C(C)=O)s2)C1 (centres undefined),/,/,21,10,/,/,/,/,
SMILES,OX1R antag-1,OX1R antag-2,TAAR1 antagonist,TAAR1 ag,GPR7 antag,CHO parental Ca,OX1R HTRF conf,CHO-K1 HTRF cnt,others
CCCCCc1nc2c(C#N)c(-c3ccc(Cl)cc3)ccn2n1,-8,16,16,-1,-7,-2,/,/,
C[C@H]1NS(=O)(=O)c2cccc(Cl)c2O[C@@H]1c1ccccc1,/,/,15,1,/,/,/,/,
CCCn1c(CCNC(=O)c2ccco2)nc2ccccc21,-22,22,8,-1,-8,-7,/,/,
CCCn1c(O)c(N=NC(=O)CNC(=O)c2cccnc2)c2ccccc21,-2,47,-7,5,0,-20,/,/,
O=C(COC(=O)c1cc(-c2ccncc2)nc2ccccc12)Nc1ccc2c(c1)OCO2,-1,152*,/,/,0,1,35,24*,
Cc1c(/C=C/C(=O)c2cccs2)cnn1C,10,103*,-11,3,-15,-15,62*,15,
COc1cccc(/C=C2/SC(=O)N(C)C2=O)c1OCc1ccc(C(=O)O)cc1,-6,102*,-8,5,-16,-11,32,35*,
Brc1ccc(CN2CCN(c3ncc(Cc4ccccc4)cn3)CC2)cc1,/,/,-24,3,/,/,/,/,
